High-throughput results (PubChem)
ABCB6 inh MLPCN – human ABCB6 transporter inhibition; K562-ABCB6 porphyrin accumulation, flow cytometry, 1 h; active compounds read low; Q9NP58; actives 0.19% (n = 360,000); AID 602162; fluorescence ratio to DMSO, % at 10 µM;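 active means fluorescence ratio to DMSO below 75%, the collection mean minus 3 SD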;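 further: signal is porphyrin accumulated inside mitochondria; 100% equals median channel fluorescence of DMSO control wells; lower ratio means ABCB6 inhibition with less porphyrin fluorescence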
Target sequence (Q9NP58 whole entry, looked up): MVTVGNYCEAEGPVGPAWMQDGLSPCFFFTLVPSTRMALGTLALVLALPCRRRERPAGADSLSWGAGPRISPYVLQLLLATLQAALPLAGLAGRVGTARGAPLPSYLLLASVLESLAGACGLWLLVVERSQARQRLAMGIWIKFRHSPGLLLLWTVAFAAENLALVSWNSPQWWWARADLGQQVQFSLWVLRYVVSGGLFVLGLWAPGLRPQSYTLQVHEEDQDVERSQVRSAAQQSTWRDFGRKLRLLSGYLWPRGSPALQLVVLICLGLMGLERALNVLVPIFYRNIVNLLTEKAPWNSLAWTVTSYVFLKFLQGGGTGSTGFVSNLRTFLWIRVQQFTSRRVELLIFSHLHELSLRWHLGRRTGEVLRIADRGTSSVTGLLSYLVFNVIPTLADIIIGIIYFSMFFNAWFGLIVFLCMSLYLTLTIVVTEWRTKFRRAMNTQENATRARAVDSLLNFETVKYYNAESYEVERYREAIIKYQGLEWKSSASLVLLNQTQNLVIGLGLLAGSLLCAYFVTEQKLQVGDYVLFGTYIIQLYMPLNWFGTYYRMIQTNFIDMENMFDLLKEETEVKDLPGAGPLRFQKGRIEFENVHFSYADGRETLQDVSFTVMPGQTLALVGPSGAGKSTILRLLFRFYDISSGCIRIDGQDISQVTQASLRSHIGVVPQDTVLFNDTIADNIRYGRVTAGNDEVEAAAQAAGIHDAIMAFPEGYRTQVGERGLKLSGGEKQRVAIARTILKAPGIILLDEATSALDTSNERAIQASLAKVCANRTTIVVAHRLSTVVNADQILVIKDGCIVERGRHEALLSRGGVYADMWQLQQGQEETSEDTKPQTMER
MC4R antag cAMP – blocks human MC4R cAMP signaling; P32245; MC4R-expressing cells, MTII-stimulated cAMP, LANCE TR-FRET; inhibition, % at 6.5 µM; actives 0.48% (n = 360,000);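 active means inhibition above its plate's cutoff, the mean of tested wells on that plate plus 3 SD, cut at about 29% in these data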;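 further: 0% = Melanotan II alone and 100% = Melanotan II plus saturating MCL0020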
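Material: human MC4R-expressing U2OS cells. Probe or stimulus: Melanotan II challenge. Dosing: 6.5 µM single dose. Times: 30-min compound, 1-h challenge, 1-h detection, room temperature. Technique: TR-FRET with Eu-cAMP and labeled anti-cAMP, 671 nm. Replication: singlicate.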
iPSC survival up – hiPSC single-cell survival enhancement | ATPlite luminescence; 100% = ROCK inhibitor wells, 0% = DMSO | survival enhancement, % at 20 µM | actives 0.044% (n = 360,000); in the data active means survival enhancement above about 18%;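 further: cells exposed to compounds for 16 hours before the ATP read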
Granule exo inh – lytic granule exocytosis inhibition | AID 651702 | actives 0.66% (n = 360,000) | TALL-104 LAMP-1 surface exposure, flow cytometry; cells stimulated with thapsigargin and PMA | inhibition, % at 10 µM;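 active means inhibition above about 55%, limit read from the data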
MC4R barr agon – agonists of human melanocortin 4 receptor (MC4R) beta-arrestin; U2OS MC4R beta-arrestin complementation, luminescence; percent of melanotan II response, DMSO zero; activation, % at 8.9 µM; actives 0.98% (n = 360,000); AID 540308;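 active means activation above a per-plate cutoff, the mean activation of sample wells on that plate plus 3 SD, cut at about 8% in these data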
Tb MetRS inh – blocks T. brucei methionyl-tRNA synthetase activity. purified T. brucei MetRS, ATP depletion, Kinase-Glo luminescence. actives 0.4% (n = 360,000). inhibition, % at 11.9 µM. AID 624268;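 active means inhibition above a per-plate cutoff of the control wells' mean inhibition plus 3 SD, cut at about 5.5% in these data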;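 further: 0% = DMSO wells median and 100% = median of wells with control inhibitor compound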
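Assay system: T. brucei methionyl-tRNA synthetase, purified | Medium: HEPES buffer with MgCl2, KCl, DTT, spermine, BSA, pyrophosphatase | Compound: 11.9 µM single point | Incubation: 15 min enzyme-compound preincubation, 2 h reaction, 10 min detection, 25 °C | Measured by: Kinase-Glo luciferase luminescence reporting remaining unconsumed ATP | Measure: % inhibition normalized to control-well medians | Replication: Singlicate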
U2OS cAMP counter – counter-screen for MC4R antagonists: nonselective cAMP signaling inhibitors; shares compounds with MC4R antag cAMP; parental U2OS, forskolin cAMP, LANCE TR-FRET; actives 26% (n = 1,600); inhibition, % at 6.5 µM;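 active means mean inhibition over triplicates above the low-control well mean plus 3 SD, set per campaign, cut at about 13% in these data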;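 further: signal is single emission at 671 nm which falls as cellular cAMP rises; 0% = forskolin-stimulated wells and 100% = buffer without forskolin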
MC4R antag conf – human MC4R cAMP antagonism confirmation. shares compounds with MC4R antag cAMP. MC4R-expressing cells, MTII-stimulated cAMP, TR-FRET. inhibition, % at 6.5 µM. actives 27% (n = 1,600); in the data active means inhibition above about 29%;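 further: 0% = agonist stimulated wells alone and 100% = agonist stimulated wells plus saturating reference antagonist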
Starred values were filed as active, the others as inactive; nt = no result given. An excerpt weighted towards active compounds, which were near 2.6% of everything screened.

SMILES	ABCB6 inh MLPCN	MC4R antag cAMP	iPSC survival up	Granule exo inh	MC4R barr agon	Tb MetRS inh	U2OS cAMP counter	MC4R antag conf
COCCCNC(=O)/C=C1\Sc2ccccc2N(Cc2ccccc2F)C1=O	97.0	44.3*	-0.6	2.9	0.3	-0.5	46.1*	34.4*
CC(C)CCNC(=O)C(C)N(C(=O)c1snc(C(N)=O)c1N)c1cnc2ccccc2c1 (stereo unspecified)	96.0	6.1	0.4	-1.2	-1.2	-0.6	nt	nt
CCc1cc(=O)oc2c(C)c(OCC(=O)NCc3ccccn3)ccc12	96.0	-0.7	1.2	-6.0	-1.9	-1.4	nt	nt
CCOC(=O)C1=C(O)/C(=C/c2ccc(OCC(=O)O)c(OCC)c2)SC1=Nc1ccc(C)cc1	101.0	28.6*	1.7	1.4	-0.1	-0.8	-5.5	-1.9
CCOC(=O)c1cnc2ccc(OCC)cc2c1NCc1ccccc1OC	99.0	47.5*	0.3	30.4	1.7	-0.2	16.4*	47.6*
CC(C)(C)c1nnc(NC(=O)c2cc(-c3ccccc3)nc3ccccc23)s1	91.0	0.6	7.2	-4.5	0.5	-0.5	nt	nt
CC(=O)NN(O)C1N(C)C(=O)N(Cc2ccccc2)C1(C)C (stereo unspecified)	97.0	-1.0	-0.5	-5.8	0.1	-0.6	nt	nt
COc1ccc(NC2=C(Cl)C(=O)N(c3ccccc3)C2=O)c(OC)c1	102.0	0.0	0.7	2.5	0.2	-0.6	nt	nt
Cc1cnc(C(=O)OCC(=O)c2ccc(Br)s2)cn1	101.0	29.9*	-0.4	-2.8	-1.4	-0.3	13.3*	24.8
O=C(COc1cccc2c1CCNC2=O)Nc1ccc(Cl)cc1	100.0	29.0*	0.2	-1.9	-3.8	0.2	5.2	0.1
CCOc1ccc(C(=O)NCC(=O)OC2CCOC2=O)cc1OCC (stereo unspecified)	114.0	32.2*	-1.3	0.3	-0.6	-0.2	16.0*	12.4
CSc1nnc(NC(=O)c2nc(S(=O)(=O)Cc3ccccc3F)ncc2Cl)s1	96.0	40.7*	-0.4	21.7	-2.2	0.1	17.5*	38.0*
CCN1C(=O)C2(C(C(=O)c3cc4ccccc4o3)=C(O)C(=O)N2CCCN2CCOCC2)c2ccccc21 (stereo unspecified)	98.0	41.9*	-0.4	-4.8	-1.5	-0.9	21.8*	50.0*
COc1ccc(N2CCN(C(c3cccs3)C(C)NC(=O)c3ccc4c(c3)OCO4)CC2)cc1 (stereo unspecified)	98.0	34.5*	-2.1	-1.8	1.4	0.1	-3.3	-9.6
Cc1ccc(S(=O)(=O)NCC(=O)OCC(=O)NC(=O)c2cccn2C)cc1	100.0	34.3*	2.1	-9.0	1.9	-0.2	26.5*	40.2*
COc1ccc(-c2noc(CCC(=O)NCCc3cccc(C)c3)n2)cc1	98.0	28.9*	3.0	-16.8	-0.4	-0.1	3.9	-7.4
COc1cc(NC(=O)C2=C(N3CCOCC3)/C(=C/c3ccc(Cl)cc3)CC2)cc(OC)c1OC	100.0	28.7*	-1.6	-4.2	0.5	-0.3	-0.2	5.3
Cc1ccc(-c2nc3nc4ccccc4nc3n2Cc2ccco2)cc1	88.0	13.2	-1.1	-0.8	4.3	0.4	nt	nt
O=C(N/C(=C/c1cccc([N+](=O)[O-])c1)C(=O)N1CCOCC1)c1ccc(Br)cc1	101.0	-1.1	1.2	14.2	1.5	-0.3	nt	nt
COc1cc2c(cc1OC)C(C1C(=O)CC(C)(C)CC1=O)N(C(=O)CCl)CC2 (stereo unspecified)	105.0	16.3	1.3	0.7	1.8	-0.2	nt	nt
COc1cc(C(C(=O)NC(C)(C)C)N(Cc2ccccc2)C(=O)c2cnccn2)cc(OC)c1OC (stereo unspecified)	96.0	-0.2	1.8	8.9	-2.0	0.0	nt	nt
O=C(O)c1cnn(-c2nc(-c3cccc([N+](=O)[O-])c3)cs2)c1C(F)(F)F	107.0	33.3*	-0.1	-5.9	0.1	-0.7	1.4	2.6
COC(=O)c1c(NC(=O)C2COc3ccccc3O2)sc2c1CCN(Cc1ccccc1)C2 (stereo unspecified)	95.0	8.4	3.7	-4.3	1.5	0.0	nt	nt
CC(=O)n1cc([C@H]2C=C(C(=O)Nc3ccccc3)O[C@@H](OCc3ccc(CO)cc3)C2)c2ccccc21	95.0	30.7*	-1.1	0.7	-0.8	-0.4	1.3	12.5
COc1ccc(S(=O)(=O)N(CCc2ccccc2)CC(=O)N/N=C/c2ccc3c(c2)OCO3)cc1	97.0	1.4	-0.4	-0.4	1.6	0.2	nt	nt
SMILES	ABCB6 inh MLPCN	MC4R antag cAMP	iPSC survival up	Granule exo inh	MC4R barr agon	Tb MetRS inh	U2OS cAMP counter	MC4R antag conf
N#C/C(=C/c1ccc(N2CCCCC2)o1)c1cccc(F)c1	162.0	2.0	-1.5	25.0	5.4	-0.6	nt	nt
Cc1cc(C)c(S(=O)(=O)NCC(=O)NCc2ccccn2)c(C)c1	97.0	30.4*	5.9	-1.5	-2.6	-0.2	0.3	-1.8
CCOC(=O)COc1ccc2c(=O)c(-c3ccccc3)coc2c1	95.0	39.2*	3.4	5.2	-0.9	-0.6	19.4*	43.1*
COc1ccc([N+](=O)[O-])cc1NC(=O)CC1SC(=Nc2cccc(C)c2C)N(/N=C/c2cccc(OC)c2OC)C1=O (stereo unspecified)	89.0	1.0	6.0	-3.7	-1.4	0.2	nt	nt
Cc1ccc(CNC(=O)CNC(=O)[C@@H]2Cc3ccccc3CN2C(=O)OC(C)(C)C)cc1	97.0	15.6	0.5	-17.1	1.4	0.2	nt	nt
O=C(O)CCc1nn2c3ccccc3n(CC(=O)c3cccs3)c2nc1=O	99.0	1.4	-0.8	0.7	-1.4	-0.6	nt	nt
O=C(Nc1nnc(-c2ccccc2)s1)c1ccccc1O	98.0	30.7*	-0.2	8.8	0.8	-0.7	0.3	-1.9
COc1ccc(/C=C/c2nc(S(=O)(=O)c3ccccc3)c(NCCCN(C)C)o2)cc1OC	99.0	-11.8	-0.6	-0.7	-2.2	-0.2	nt	nt
COC(=O)c1c(NC(=O)C2COc3ccccc3O2)sc2c1CCN(C(=O)OC)C2 (stereo unspecified)	96.0	31.1*	3.2	-1.3	1.4	-0.2	1.6	26.4
Cc1cc(-c2sccc2Br)nc(-n2cccc2)n1	105.0	34.8*	0.0	-1.8	3.8	-0.3	8.7	3.5
CCCCCC(=O)C(=O)c1ccc(O)cc1O	99.0	16.9	0.8	-5.2	-1.5	-0.4	nt	nt
Cc1cccc(C)c1NC(=O)CN1C(=O)NC(C)(CCc2ccccc2)C1=O (stereo unspecified)	94.0	-0.9	0.7	0.0	-2.2	0.3	nt	nt
Oc1[nH]c2ccccc2c1N=Nc1cccc(Cl)c1	90.0	-3.5	-0.6	-1.5	0.1	2.2	nt	nt
O=C(N/N=C1\CCSc2ccc(F)cc21)c1cccnc1	94.0	6.1	1.3	-1.3	-3.7	-0.5	nt	nt
C=CCC[C@H](Cc1ccc(F)cc1)C(=O)OC[C@@H](Cc1c[nH]c2ccccc12)NC(=O)[C@@H](CC=C)CC(=O)N[C@@H](CO)Cc1ccccc1	91.0	17.7	-2.0	-3.0	7.9	0.1	nt	nt
